Test results reported in publication PMC5160999 (ChemMedChem, 2016).
Values after ≈ are worked out from the molar mass of the structure shown. Where two headings read alike, the source gives them in different places.

Columns and labels:
EcFPPS = EcFPPS (Escherichia coli, UniProt P22939); assay: EcFPPS inhibition, phosphate release assay; type: biochemical, E. coli
Method in brief: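 Purified recombinant FPPS (25 ng) preincubated with test compound for 10 min at room temperature in pH 7.0 buffer (10 mm HEPES, 150 mm NaCl, 5 mm MgCl2). Compound diluted from 1 mm to 1 nm. Reaction started with 50 μm GPP, 50 μm IPP, purine nucleoside phosphorylase, inorganic phosphatase and ~600 μm MESG.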

PaFPPS = PaFPPS (Pseudomonas aeruginosa, UniProt Q9HWY4); assay: PaFPPS inhibition, phosphate release assay; type: biochemical
Method in brief: (§1)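 Purified enzyme (25 ng) preincubated with inhibitor for 10 min at room temperature in pH 7.0 buffer (10 mM HEPES, 150 mM NaCl, 5 mM MgCl2). Inhibitor stocks were 10 mM in DMSO or basic water, serially diluted from 1 mM to 1 nM. Reaction mix: 50 μM GPP, 50 μM IPP, purine nucleoside phosphorylase, inorganic phosphatase, ~600 μM MESG.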

TbFPPS = TbFPPS (Trypanosoma brucei, UniProt Q86C09); assay: TbFPPS inhibition, phosphate release assay; type: biochemical
Method in brief: as §1

HsFPPS = target: T1, HsFPPS (Homo sapiens, UniProt P14324); assay: HsFPPS inhibition, phosphate release assay; type: biochemical, H. sapiens
T1 sequence (P14324 1-419): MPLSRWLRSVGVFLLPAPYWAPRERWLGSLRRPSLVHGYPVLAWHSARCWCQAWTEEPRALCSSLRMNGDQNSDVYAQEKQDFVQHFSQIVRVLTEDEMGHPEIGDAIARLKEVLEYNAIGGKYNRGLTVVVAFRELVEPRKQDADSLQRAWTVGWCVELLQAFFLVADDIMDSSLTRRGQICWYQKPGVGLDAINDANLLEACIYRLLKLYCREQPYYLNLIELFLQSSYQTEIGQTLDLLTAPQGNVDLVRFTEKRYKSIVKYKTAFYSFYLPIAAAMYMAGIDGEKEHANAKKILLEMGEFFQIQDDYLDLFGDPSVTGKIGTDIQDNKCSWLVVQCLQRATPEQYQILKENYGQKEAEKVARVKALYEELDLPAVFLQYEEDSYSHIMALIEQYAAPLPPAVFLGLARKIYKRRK

SmFPPS = SmFPPS (Schistosoma mansoni, UniProt G4VEL6); assay: SmFPPS inhibition, phosphate release assay; type: biochemical
Method in brief: as §1

[1] = target: T2, human geranylgeranyl diphosphate synthase (HsGGPPS) (Homo sapiens, UniProt O95749); assay: HsGGPPS inhibition; type: biochemical
T2 sequence (O95749 1-300): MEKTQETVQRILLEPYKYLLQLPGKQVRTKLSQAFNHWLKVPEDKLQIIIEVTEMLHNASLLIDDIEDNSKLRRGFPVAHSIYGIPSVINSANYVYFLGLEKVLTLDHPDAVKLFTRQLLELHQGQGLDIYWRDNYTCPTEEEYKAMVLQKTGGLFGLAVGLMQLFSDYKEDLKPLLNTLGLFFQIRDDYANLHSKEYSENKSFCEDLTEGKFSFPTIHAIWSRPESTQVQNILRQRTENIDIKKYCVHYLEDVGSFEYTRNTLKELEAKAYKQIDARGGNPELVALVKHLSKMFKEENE

[2] = tested on: S. aureus (Newman strain); assay: S. aureus growth inhibition assay; type: cell-based; conditions: Staphylococcus aureus, read-out: IC50 S. aureus
Method in brief: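 S. aureus Newman grown overnight in tryptic soy broth, then diluted 1000-fold in fresh medium. Test compound dosed as a 3-fold series from 1 mm to 46 nm. Incubated at 37°C, 200 RPM, overnight; growth read as OD600.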

B. subtilis = B. subtilis growth inhibition assay; type: cell-based; conditions: Bacillus subtilis, read-out: IC50 B. subtilis
Method in brief: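 B. subtilis ATCC 6051 grown overnight in LB and diluted 1000-fold in fresh LB. Test compound added as a 3-fold series from 1 mm to 46 nm. Incubated overnight at 37°C with shaking at 200 RPM; inhibition read from OD600.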

M. smegmatis = M. smegmatis growth inhibition; type: cell-based, Mycobacterium smegmatis
E. coli [3] = assay: E. coli growth inhibition assay; type: cell-based; conditions: Escherichia coli
Method in brief: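 E. coli K-12 or BL21(DE3). Overnight starter culture diluted 1000-fold and grown to OD600 ~0.3, then diluted 500-fold into LB. Test compound added as a 3-fold series from 1 mm to 46 nm. Incubated 12 h at 37°C with shaking at 200 RPM; growth read as A600. IC50 by nonlinear regression. Rescue arm: farnesol 200 μm in the medium. Duplicate experiments, mean±SD.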

A. baumannii [4] = assay: A. baumannii growth inhibition assay; type: cell-based; conditions: Acinetobacter baumannii
Method in brief: (§2)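 Strains: A. baumannii ATCC 19606, K. pneumoniae ATCC 27736 and P. aeruginosa PA01, grown overnight in cation-adjusted Mueller-Hinton broth. Cultures diluted 1000-fold in fresh broth, with test compound as a 3-fold series from 1 mm to 46 nm. Incubated overnight at 37°C, 200 RPM; OD600 read. Rescue arm: farnesol 200 μm in the medium. Duplicate experiments, mean±SD.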

K. pneumoniae [5] = assay: K. pneumoniae growth inhibition assay; type: cell-based; conditions: Klebsiella pneumoniae
Method in brief: as §2

P. aeruginosa (PA01) = assay: P. aeruginosa growth inhibition assay; type: cell-based; conditions: Pseudomonas aeruginosa
Method in brief: as §2

HEK293 = HEK293 toxicity assay; type: cell-based; conditions: Homo sapiens, HEK293, read-out: IC50 HEK293
E. coli [6] = assay: Synergy/antagonism two-drug combination assay, E. coli; type: cell-based
A. baumannii [7] = assay: Synergy/antagonism two-drug combination assay, A. baumannii; type: cell-based
K. pneumoniae [8] = assay: Synergy/antagonism two-drug combination assay, K. pneumoniae; type: cell-based
P. aeruginosa = assay: Synergy/antagonism two-drug combination assay, P. aeruginosa; type: cell-based
[9] = tested on: E. coli BL21(DE3) with PaFPPS overexpression; assay: Growth inhibition of E. coli overexpressing PaFPPS; type: cell-based; conditions: Escherichia coli
[10] = tested on: E. coli, P. aeruginosa, K. pneumoniae and A. baumannii; assay: Growth inhibition, four Gram-negative bacteria taken together; type: cell-based; conditions: read-out: IC50, activity against all four Gram-negatives
[11] = tested on: E. coli, A. baumannii, K. pneumoniae and P. aeruginosa; assay: Synergy of 11 with fosmidomycin, mean over four Gram-negative bacteria; type: cell-based
[12] = E. coli, combination of 11 with fosmidomycin
[13] = A. baumannii, combination of 11 with fosmidomycin
[14] = K. pneumoniae, combination of 11 with fosmidomycin
[15] = P. aeruginosa, combination of 11 with fosmidomycin

EcFPPS, sequence (P22939 whole entry): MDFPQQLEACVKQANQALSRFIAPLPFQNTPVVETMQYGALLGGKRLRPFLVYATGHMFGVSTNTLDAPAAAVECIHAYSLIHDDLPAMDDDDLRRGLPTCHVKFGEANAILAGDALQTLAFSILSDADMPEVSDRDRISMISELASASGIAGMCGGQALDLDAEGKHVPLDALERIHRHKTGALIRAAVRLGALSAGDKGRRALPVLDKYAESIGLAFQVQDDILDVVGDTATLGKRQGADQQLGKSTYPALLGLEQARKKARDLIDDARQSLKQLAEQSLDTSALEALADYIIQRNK

## O=P([O-])(O)C(C[n+]1ccn(CCCc2ccc(F)c(F)c2)c1)P(=O)(O)O (stereo not shown) [compound 11, Hydrogen (2-(3-(3-(3,4-difluorophenyl)propyl)-1H-imidazol-3-ium-1-yl)-1-phosphonoethyl) phosphonate]
EcFPPS
  IC50: 120 ± 25 nM
PaFPPS
  IC50: 320 ± 68 nM
TbFPPS
  IC50: 120 ± 26 nM
HsFPPS
  IC50: 65 ± 12 nM
SmFPPS
  IC50: 570 ± 110 nM
[1]
  IC50: 390 ± 73 nM
[2]
  IC50: > 100 µg/mL
B. subtilis
  IC50: 39 ± 13 µg/mL (≈ 95.1 µM)
M. smegmatis; Mycolicibacterium smegmatis, read-out: IC50 M. smegmatis, cell growth inhibition
  IC50: ~7 µg/mL (≈ 17.1 µM)
M. smegmatis; cell growth inhibition
  IC50 M. smegmatis: 6.8 ± 3.0 µg/mL (≈ 16.6 µM)
E. coli [3]; read-out: IC50 E. coli
  IC50: 2.1 ± 0.57 µg/mL (≈ 5.12 µM)
E. coli [3]; read-out: IC50 with RA
  IC50: 19 ± 4.1 µg/mL (≈ 46.3 µM)
E. coli [3]; read-out: IC50 without RA
  IC50: 2.1 ± 0.57 µg/mL (≈ 5.12 µM)
A. baumannii [4]; read-out: IC50 A. baumannii
  IC50: 2.8 ± 0.7 µg/mL (≈ 6.83 µM)
A. baumannii [4]; read-out: IC50 with RA
  IC50: 18 ± 4.9 µg/mL (≈ 43.9 µM)
A. baumannii [4]; read-out: IC50 without RA
  IC50: 2.8 ± 0.7 µg/mL (≈ 6.83 µM)
K. pneumoniae [5]; read-out: IC50 K. pneumoniae
  IC50: 2.3 ± 0.49 µg/mL (≈ 5.61 µM)
K. pneumoniae [5]; read-out: IC50 with RA
  IC50: 13 ± 1.8 µg/mL (≈ 31.7 µM)
K. pneumoniae [5]; read-out: IC50 without RA
  IC50: 2.3 ± 0.49 µg/mL (≈ 5.61 µM)
P. aeruginosa (PA01); read-out: IC50 P. aeruginosa
  IC50: 3.5 ± 0.78 µg/mL (≈ 8.53 µM)
P. aeruginosa (PA01); read-out: IC50 with RA
  IC50: 23 ± 7.8 µg/mL (≈ 56.1 µM)
P. aeruginosa (PA01); read-out: IC50 without RA
  IC50: 3.5 ± 0.78 µg/mL (≈ 8.53 µM)
HEK293
  IC50: 27 ± 4 µg/mL (≈ 65.8 µM)
E. coli [6]; E. coli cell growth, combination of 32 and 11
  FICI: 0.31 ± 0.099
E. coli [6]; [12]
  FIC: 0.24 ± 0.023
  FIC Index: 0.39 ± 0.15
E. coli [6]; Escherichia coli
  MIC: 6 µg/mL
A. baumannii [7]; [13]
  FIC: 0.37 ± 0.17
  FIC Index: 0.64 ± 0.23
A. baumannii [7]; Acinetobacter baumannii
  MIC: 6 µg/mL
K. pneumoniae [8]; [14]
  FIC: 0.097 ± 0.012
  FIC Index: 0.22 ± 0.026
K. pneumoniae [8]; Klebsiella pneumoniae
  MIC: 6 µg/mL
P. aeruginosa; [15]
  FIC: 0.27 ± 0.057
  FIC Index: 0.44 ± 0.12
P. aeruginosa; Pseudomonas aeruginosa
  MIC: 10 µg/mL
[9]; BL21-DE3, read-out: IC50 with RA
  IC50: 19 ± 2.4 µg/mL (≈ 46.3 µM)
[9]; BL21-DE3, read-out: IC50 without RA
  IC50: 1.6 ± 0.35 µg/mL (≈ 3.9 µM)
[10]
  IC50: 1 to 4 µg/mL (≈ 2.44 to 9.75 µM)
[11]
  mean FICI: 0.42 ± 0.17
